Sampled rows, rich in hits. Any-hit rate of the full collection: about 4.8%.
APP transl inh: APP translation inhibition | 190,000 tested, 0.82% active | inhibition, % at 2 µM | SH-SY5Y APP 5'UTR-luciferase reporter, luminescence | AID 1285;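 active = inhibition above a set limit, derived from the sample mean plus 3 SD, cut at about 45% in these data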
FLuc inhib CS: inhibits firefly luciferase, flagging false hits in luciferase inhibition screens; P08659; ATPLite firefly luciferase biochemical luminescence, 10 min; inhibition, % at 10 µM; 200,000 tested, 1.5% active;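 active = inhibition above about 50% when tested at 10 µM, limit read from the data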
Target sequence (P08659 whole entry, looked up): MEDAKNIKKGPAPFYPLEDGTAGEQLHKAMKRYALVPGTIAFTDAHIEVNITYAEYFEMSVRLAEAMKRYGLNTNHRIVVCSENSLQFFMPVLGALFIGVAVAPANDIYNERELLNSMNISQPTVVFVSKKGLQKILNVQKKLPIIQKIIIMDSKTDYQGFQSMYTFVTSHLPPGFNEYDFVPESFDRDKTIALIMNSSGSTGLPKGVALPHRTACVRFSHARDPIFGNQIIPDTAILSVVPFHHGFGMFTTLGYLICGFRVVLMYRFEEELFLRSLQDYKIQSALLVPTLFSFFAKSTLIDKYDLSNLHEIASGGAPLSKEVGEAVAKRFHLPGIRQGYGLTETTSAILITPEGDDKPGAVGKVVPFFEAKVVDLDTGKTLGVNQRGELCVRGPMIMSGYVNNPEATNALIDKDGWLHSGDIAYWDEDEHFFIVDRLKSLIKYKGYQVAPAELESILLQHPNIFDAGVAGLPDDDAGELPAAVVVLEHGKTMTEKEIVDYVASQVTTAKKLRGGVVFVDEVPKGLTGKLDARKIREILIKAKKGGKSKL
STAT1 activator: increases IFN-gamma driven STAT1 reporter signal | NIH 3T3 STAT1-luciferase reporter, luminescence; 100% = IFN-gamma alone, no compound | activation (% of control), % at 5.5 µM | 200,000 tested, 2.6% active;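 active = activation above the screen-wide mean activation plus 3 SD, cut at about 130% in these data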;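 note: raw ratio to IFN-gamma control signal so 100% means no change and 0% no light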
APP 5'UTR act: APP 5'UTR luciferase reporter activation. SH-SY5Y APP 5'UTR luciferase reporter, luminescence; zero percent = DMSO vehicle wells. activation, % at 2 µM. 190,000 tested, 1% active;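 active = activation above a set limit, based on mean plus 3 SD of controls, cut at about 140% in these data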
NF-kB expr up: raises NF-kB expression in human neuronal cells; NF-kB reporter expression; hits give high values; fold change at 12.5 µM; 190,000 tested, 1.6% active; in the data active = fold change above about 3.3
FLuc stim CS: firefly luciferase counter-screen for stimulation assays | P08659 | ATPlite luciferase biochemical, luminescence, 10 min; 0 = ATP-free wells, 1 = DMSO control | activation factor at 10 µM | 200,000 tested, under 10 active;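 active = luciferase activation factor, scaled between plate controls, of at least 2 with compound at 10 µM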
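System: luciferase plus luciferin reagent, cell-free; medium: PBS as buffer for the ATP substrate; dosing: test compounds dosed from 2 mM stocks in 100% DMSO; timing: 10 min post-reagent at room temperature; measured by: luminescence measurement of luciferase light output; evaluation: luciferase activation, seen as luminescence increase over controls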
STAT1 activ conf: STAT1 activation, confirmation assay; shares compounds with STAT1 activator; NIH 3T3 STAT1-luciferase reporter, IFN-gamma potentiation, luminescence; 100% = IFN-gamma EC80 alone, no compound; activation (% of control), % at 5.7 µM; 1,200 tested, 97% active;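 active = activation above a set limit carried over from the earlier primary STAT1 screen, cut at about 140% in these data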;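 note: simple ratio to median IFN-gamma plus DMSO wells so 0% means no light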
NFkB act STAT1ct: counter-screen for STAT1 activators: NF-kappaB activation; shares compounds with STAT1 activator; HEK293T NF-kB luciferase reporter, TNF-alpha stimulated, luminescence; 100% = TNF-alpha with vehicle only; activation (% of control), % at 5.7 µM; 1,200 tested, 43% active;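 active = activation above the mean of solvent-only control wells plus 3 SD, set per campaign, cut at about 130% in these data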;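 note: TNF-alpha given at a submaximal dose yielding about 80% of full reporter signal; values are well signal over median control so 100% means no change and 0% no light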
STAT3 act 2: human STAT3 activation in STAT1 activator counter-screen. shares compounds with STAT1 activator. U3A cells STAT3-luciferase reporter, IL-6, luminescence; cells lack STAT1; 100 = IL-6 alone, no compound effect. 1,200 tested, 46% active. activation (% of control), % at 5.7 µM;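 active = activation above the solvent-only control well mean plus 3 SD, set per plate batch, cut at about 110% in these data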;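 note: 0% = no luminescence and 100% = median IL-6 plus DMSO wells; higher means more STAT3 reporter activation so hits are non-selective activators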
Active calls of the source: *.

CCN(CC)S(=O)(=O)c1ccc(NCc2ccccc2)nc1 was read as APP transl inh -24, FLuc inhib CS -2, STAT1 activator 100, APP 5'UTR act 24, NF-kB expr up 1.1 and FLuc stim CS 1.
`Cc1ccc2nc(-c3ccc(NC(=O)CN4C(=O)c5ccccc5C4=O)cc3)sc2c1` gave APP transl inh -114, FLuc inhib CS 38, STAT1 activator 162*, APP 5'UTR act 114, NF-kB expr up 1.7, FLuc stim CS 0.6, STAT1 activ conf 180*, NFkB act STAT1ct 130 and STAT3 act 2 118*.
Screening COc1ccc(N=Cc2c(O)[nH]c3ccccc23)cc1 returned APP transl inh -181, FLuc inhib CS 52*, STAT1 activator 216*, APP 5'UTR act 181*, NF-kB expr up 4.9*, FLuc stim CS 0.5, STAT1 activ conf 269*, NFkB act STAT1ct 135* and STAT3 act 2 111*.
For C/C(=N\NC(=O)c1ccc(Br)cc1)c1ccccc1 the results were APP transl inh -97, FLuc inhib CS 50, STAT1 activator 159*, APP 5'UTR act 97, NF-kB expr up 5.7*, FLuc stim CS 0.5, STAT1 activ conf 195*, NFkB act STAT1ct 128 and STAT3 act 2 110.
`O=C(Nc1cccc2cccnc12)c1cccnc1` gave APP transl inh 10, FLuc inhib CS -1, STAT1 activator 98, APP 5'UTR act -10, NF-kB expr up 1.2 and FLuc stim CS 1.
Screening Cc1c(-c2nc(N)nc(Nc3ccccc3)n2)oc2ccccc12 returned APP transl inh -154, FLuc inhib CS -4, STAT1 activator 164*, APP 5'UTR act 154*, NF-kB expr up 3, FLuc stim CS 1, STAT1 activ conf 211*, NFkB act STAT1ct 148* and STAT3 act 2 107.
Screening CCOc1ccc(C(=O)Nc2cccc(-c3nc4cccnc4o3)c2)cc1Cl returned APP transl inh 4, FLuc inhib CS -7, STAT1 activator 95, APP 5'UTR act -4, NF-kB expr up 0.8 and FLuc stim CS 1.1.
For Cc1ccc(/C=N/NC(=O)c2ccccn2)s1 the results were APP transl inh -122, FLuc inhib CS 75*, STAT1 activator 154*, APP 5'UTR act 122, NF-kB expr up 2.7, FLuc stim CS 0.3, STAT1 activ conf 163*, NFkB act STAT1ct 115 and STAT3 act 2 96.
Screening CCOc1ccc2nc(NC(=S)N(C)C)sc2c1 returned APP transl inh -167, FLuc inhib CS 18, STAT1 activator 183*, APP 5'UTR act 167*, NF-kB expr up 12*, FLuc stim CS 0.8, STAT1 activ conf 293*, NFkB act STAT1ct 134* and STAT3 act 2 103.
For O=C(C[n+]1cccc(CNC(=O)c2ccc(OC(F)F)cc2)c1)Nc1ccc(SC(F)F)cc1 the results were APP transl inh 6, FLuc inhib CS -5, STAT1 activator 102, APP 5'UTR act -6, NF-kB expr up 1.2 and FLuc stim CS 1.
`CCC/C=N/NC(=O)c1ccc(F)cc1` gave APP transl inh -13, FLuc inhib CS 0, STAT1 activator 108, APP 5'UTR act 13, NF-kB expr up 1 and FLuc stim CS 1.
For COCC(C)N=C1NN=C(c2ccc(NC(C)=O)cc2)CS1 (stereo not given) the results were APP transl inh -30, FLuc inhib CS 20, STAT1 activator 100, APP 5'UTR act 30, NF-kB expr up 1.3 and FLuc stim CS 0.8.
For Oc1[nH]c2ccccc2c1/C=N/c1nccs1 the results were APP transl inh -34, FLuc inhib CS 49, STAT1 activator 126, APP 5'UTR act 34, NF-kB expr up 1.3 and FLuc stim CS 0.5.
For COc1cccc(-c2nc3ccccc3s2)c1 the results were APP transl inh -143, FLuc inhib CS 75*, STAT1 activator 156*, APP 5'UTR act 143*, NF-kB expr up 7.8*, FLuc stim CS 0.3, STAT1 activ conf 207*, NFkB act STAT1ct 121 and STAT3 act 2 118*.
COc1ccc(NC(=O)/C(Cl)=C(/Cl)S(=O)Cc2ccccc2)cn1 (stereo not given) was read as FLuc inhib CS -2, STAT1 activator 204*, NF-kB expr up 0.18, FLuc stim CS 1, STAT1 activ conf 336*, NFkB act STAT1ct 48 and STAT3 act 2 105.
`COc1ccc(CNC(=O)c2ccc(C(C)C)cc2)cc1` gave APP transl inh -132, FLuc inhib CS 6, STAT1 activator 151*, APP 5'UTR act 132, NF-kB expr up 3.7*, FLuc stim CS 0.9, STAT1 activ conf 177*, NFkB act STAT1ct 144* and STAT3 act 2 128*.
`COc1cccc(NC(=S)NCc2ccncc2)c1` gave APP transl inh 18, FLuc inhib CS -2, STAT1 activator 96, APP 5'UTR act -18, NF-kB expr up 0.93 and FLuc stim CS 1.
CCNc1ccc(Br)cc(C(=O)/C=C/c2ccc3c(c2)OCO3)c1=O was read as APP transl inh 13, FLuc inhib CS -6, STAT1 activator 93, APP 5'UTR act -13, NF-kB expr up 0.96 and FLuc stim CS 1.1.
`CC(=O)Nc1ccc2c(c1)C(=O)c1ccccc1C2=O` gave APP transl inh -186, FLuc inhib CS 46, STAT1 activator 156*, APP 5'UTR act 186*, NF-kB expr up 3.9*, FLuc stim CS 0.5, STAT1 activ conf 203*, NFkB act STAT1ct 139* and STAT3 act 2 106.
For COc1ccc2[nH]c3c(c2c1)CCn1c-3nc2ccccc2c1=O the results were APP transl inh -184, FLuc inhib CS 42, STAT1 activator 153*, APP 5'UTR act 184*, NF-kB expr up 5.5*, FLuc stim CS 0.6, STAT1 activ conf 298*, NFkB act STAT1ct 116 and STAT3 act 2 93.
`Cc1sc2nc(CSc3cccc(C(F)(F)F)c3)[nH]c(=O)c2c1C` gave APP transl inh 10, FLuc inhib CS -4, STAT1 activator 107, APP 5'UTR act -10, NF-kB expr up 1.6 and FLuc stim CS 1.

High-throughput results as filed in PubChem.
